OXTR agonist – human OXTR agonists, primary screen, fluorescence, CHO-OTR cells, Fluo-8 calcium; 320,000 tested, 0.32% active; Fluo-8 calcium fluorescence; normalized: DMSO 0%, oxytocin 100%; activation, % at 3 µM; Oxytocin receptor (Homo sapiens), P30559;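 active means activation above the mean of all tested compounds plus 3 SD, cutoff set per screening run, cut at about 20% in these data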;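 further: peak over basal fluorescence ratio from a 100 s FLIPR kinetic read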
V1aR counter – agonists of human V1a receptor, primary screen, counter-screen for OXTR agonist project, fluorescence, CHO-V1R cells. Fluo-8 calcium fluorescence, agonist mode; 0% DMSO, 100% 3 nM vasopressin. activation, % at 3 µM. Vasopressin V1a receptor (Homo sapiens), P37288. 320,000 tested, 0.25% active;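 active means activation above the mean activation of all tested compounds plus 3 SD, per screening run, cut at about 20% in these data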;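 further: signal is peak over basal fluorescence ratio across a 100 second FLIPR read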
CRFR2-BP ag – agonists of CRF-BP/CRF-R2 complex, primary screen, cell-based, HEK293, calcium dye fluorescence, uHTS | CRF-binding protein / CRF receptor 2 complex (human) | calcium dye fluorescence (FLIPR); percent of saturating CRF peptide response | activation, % at 13.2 µM | 350,000 tested, 0.46% active;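 active means activation of at least 50%, plus an integration ratio under a set limit after plate pattern correction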
zfTRPN1 agonist – zebrafish TRPN1 channel agonists, primary screen, cell-based, HEK293, calcium fluorescence. transient receptor potential cation channel N1 (TRPN1/NompC), Danio rerio. HEK293 zebrafish TRPN1-YFP, Fluo-8 calcium fluorescence; 100% = response to 87 µM carbachol. activation, % at 3 µM. 220,000 tested, 0.18% active;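 active means activation above its plate's cutoff, the mean activation of test wells on that plate plus 3 SD, cut at about 19% in these data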
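System: zebrafish TRPN1-YFP in HEK293 cells / Dosing: 3 µM single point / Timing: dye loading 1 h at 37 °C, then 30 min room temperature / Signal: Fluo-8 calcium fluorescence, excitation 470-495 nm, emission 515-575 nm / Read-out basis: percent activation from peak over basal fluorescence ratio, control-normalized / Control set: high carbachol 87 µM, low DMSO alone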
TRPML3 ag – human TRPML3 channel agonists, primary screen, cell-based, HEK293 TRPML3-YFP, Fluo-8 calcium fluorescence, 3 µM | Mucolipin-3 (Homo sapiens), Q8TDD5 | 100% = the carbachol control signal | activation, % at 3 µM | 220,000 tested, 0.29% active | AID 1448, 2008;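 active means activation above its plate's cutoff, the mean activation of the plate's test wells plus 3 SD, cut at about 12% in these data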
Target sequence (Q8TDD5 whole entry, looked up): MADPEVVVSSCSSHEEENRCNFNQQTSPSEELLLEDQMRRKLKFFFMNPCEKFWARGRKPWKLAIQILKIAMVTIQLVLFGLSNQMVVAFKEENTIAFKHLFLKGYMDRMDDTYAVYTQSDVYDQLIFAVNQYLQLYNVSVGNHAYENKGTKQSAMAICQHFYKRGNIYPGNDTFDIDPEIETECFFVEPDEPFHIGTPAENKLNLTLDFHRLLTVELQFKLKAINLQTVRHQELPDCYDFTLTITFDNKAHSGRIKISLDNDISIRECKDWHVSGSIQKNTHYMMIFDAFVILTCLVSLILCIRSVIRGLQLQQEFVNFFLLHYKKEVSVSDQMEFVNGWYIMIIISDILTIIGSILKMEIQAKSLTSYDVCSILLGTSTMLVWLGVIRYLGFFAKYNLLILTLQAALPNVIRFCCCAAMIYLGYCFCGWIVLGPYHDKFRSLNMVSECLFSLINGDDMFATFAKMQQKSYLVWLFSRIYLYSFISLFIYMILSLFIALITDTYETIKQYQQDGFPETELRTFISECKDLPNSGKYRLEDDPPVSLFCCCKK
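Test system: TRPML3-YFP stable HEK293 cells. Doses: single point at 3 µM. Incubation: dye loading 1 h 37 °C then 30 min ambient, 125 s read. Signal: Fluo-8 calcium dye fluorescence, ex 470-495, em 515-575 nm. Measure: percent activation from peak-to-basal fluorescence ratio, scaled between DMSO and carbachol.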
OXTR potentiator – human OXTR potentiators, primary screen, fluorescence, CHO-OTR cells, Fluo-8 calcium. Oxytocin receptor (Homo sapiens), P30559. Fluo-8 calcium fluorescence, potentiator mode; 0% = oxytocin EC15, 100% = EC100. activation, % at 3 µM. 320,000 tested, 0.061% active. AID 2445, 2010;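 active means activation above that plate's cutoff, the mean activation of tested compounds plus 3 SD, cut at about 6.6% in these data, passing the limit was not always enough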
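Replication – single well per compound, singlicate · Assay system – CHO cell line stably expressing human OTR · Timing – 6 min pre-incubation, 100 s read · Measure – normalized max/min fluorescence ratio, % activation · Doses – 3.0 µM, one dose · Detection – Fluo-8 calcium dye fluorescence · Probe or stimulus – oxytocin near EC15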
Large screens that a line does not name were inactive. In the library only some 0.85% were active in any assay of this set; here they are far more common.

COc1cc(/C=C(/C#N)C(=O)NC(C)c2ccccc2)cc(OC)c1O (configuration not stated)	none (no result: zfTRPN1 agonist, TRPML3 ag)
COC1=CC(=O)C(O)=C(CCCCCCC/C=C/CCCCCCCC2=C(O)C(=O)C=C(OC)C2=O)C1=O	none (no result: zfTRPN1 agonist, TRPML3 ag)
COc1ccc(C(=O)O)cc1S(=O)(=O)N(C)CCc1cccnc1	none
COC(=O)C1(c2ccccc2)NC(c2cccs2)C2C(=O)N(C)C(=O)C21 (configuration not stated)	none
Nc1nc(NCc2ccccc2)nc(Nc2cccc(F)c2)c1[N+](=O)[O-]	none
COc1cc(OC)cc(N(C(=O)CNC(=O)c2cccs2)C(C(=O)NCC2CCCO2)c2ccc(OC)c(OC)c2)c1 (configuration not stated)	CRFR2-BP ag 53
Cc1ccc(C(=O)O)cc1-c1ccc(C=C2C(=O)c3ccccc3C2=O)o1	CRFR2-BP ag 75
CCCc1nc2sc3ccccc3c(=O)c2c(=O)n1Cc1ccco1	CRFR2-BP ag 55 (no result: OXTR agonist, V1aR counter, OXTR potentiator)
COC(=O)c1ccc2c(c1)C(C)(C)C(/C=C/c1ccccc1O)=[N+]2C	CRFR2-BP ag 53
COc1ccc(CCN2CCC(Nc3nc4ccccc4n3Cc3ccc(F)cc3)CC2)cc1	OXTR agonist 45, V1aR counter 37
CCCCCCCCCCCC1=C(O)C(=O)C=C(O)C1=O	CRFR2-BP ag 62 (no result: zfTRPN1 agonist, TRPML3 ag)
O=C(NCc1cc(C(F)(F)F)ccc1Cl)c1cccc2c1C(=O)c1ccc(N3CCCCC3)cc1S2(=O)=O	CRFR2-BP ag 53 (no result: zfTRPN1 agonist, TRPML3 ag)
COC(=O)C(C)Oc1ccc(Cl)c(CN2OCC(C)(C)C2=O)c1 (configuration not stated)	none (no result: zfTRPN1 agonist, TRPML3 ag)
CCOc1cccc(C2C(C(=O)c3ccco3)=C(O)C(=O)N2c2nnc(C)s2)c1 (configuration not stated)	none (no result: zfTRPN1 agonist, TRPML3 ag)
Cc1cccc(C(=O)NCC(=O)OCc2nc(N)nc(Nc3ccccc3C)n2)c1	none (no result: zfTRPN1 agonist, TRPML3 ag)
CC(C)(C)C(=O)/C=c1\s/c(=C\c2ccc(-c3ccc([N+](=O)[O-])cc3)o2)c(=O)n1CC(=O)NC(N)=O	OXTR agonist 36, V1aR counter 47, CRFR2-BP ag 212, zfTRPN1 agonist 31, TRPML3 ag 16
O=c1c(Cl)c(Cl)cnn1Cc1nnc(-c2ccc(Cl)cc2)o1	none (no result: OXTR agonist, V1aR counter, OXTR potentiator)
COc1ccc(C(=O)Nc2cc(C(C)=O)c(C)oc2=O)cc1	none
C/C(=N\Nc1ncnc2sc(C)c(C)c12)c1ccccn1	OXTR agonist 124, V1aR counter 134, CRFR2-BP ag 64 (no result: zfTRPN1 agonist, TRPML3 ag)
O=c1c2cc(Br)ccc2nc(-c2ccc([N+](=O)[O-])cc2)n1O	CRFR2-BP ag 101
COc1cc(/C=N/N2C(=O)CSC2=S)cc(Br)c1O	zfTRPN1 agonist 41, TRPML3 ag 24 (no result: OXTR agonist, V1aR counter, OXTR potentiator)
Oc1ccccc1-n1nc2ccc3nonc3c2n1	none
O=C1c2cccc3c2C2(O)c4c1cccc4C(=O)c1cccc(c12)C3=O	none (no result: OXTR agonist, V1aR counter, zfTRPN1 agonist, TRPML3 ag, OXTR potentiator)
O=C(O)C(c1ccccc1)N1C(=O)/C(=C\c2ccc(-c3ccc(Br)cc3)o2)SC1=S (configuration not stated)	CRFR2-BP ag 85 (no result: OXTR agonist, V1aR counter, zfTRPN1 agonist, TRPML3 ag, OXTR potentiator)
COc1c2c(c3c(c1OC)c(=O)c1ccccc1n3C)OCO2	none (no result: OXTR agonist, V1aR counter, zfTRPN1 agonist, TRPML3 ag, OXTR potentiator)
COc1cccc(CNC(=O)CCC(=O)N2CCOCC2)c1	none (no result: zfTRPN1 agonist, TRPML3 ag)
CC1=NNC(=O)/C1=C\c1cn(-c2ccccc2)nc1-c1cccs1	CRFR2-BP ag 80
O=c1c2ccc(Cl)cc2nc(-c2ccc([N+](=O)[O-])cc2)n1O	CRFR2-BP ag 59
COc1cccc(/C=N/N2C(=O)CSC2=S)c1O	none
CCc1ccccc1N1C(=O)C(Cl)=C(N2CCOCC2)C1=O	none (no result: zfTRPN1 agonist, TRPML3 ag)
COc1ccc(CNc2nc3ccccc3n2CCN2CCCCC2)cc1	none
COc1ccc(S(=O)(=O)NC(C)C(=O)NCc2ccccn2)cc1OC (configuration not stated)	none (no result: zfTRPN1 agonist, TRPML3 ag)
COC(=O)C1(c2ccccc2)NC(c2cccs2)C2C(=O)N(c3ccccc3)C(=O)C21 (configuration not stated)	OXTR agonist 23, V1aR counter 21
CCC(=O)N/N=C/c1ccc(-c2ccc([N+](=O)[O-])cc2)o1	none
COC1=C/C(=C/c2c(N)n3nc(CC(=O)N4CCCCC4)sc3nc2=O)C=CC1=O	none (no result: zfTRPN1 agonist, TRPML3 ag)
N#Cc1cc(C(=O)c2ccccc2O)cn(-c2ccc(Cl)cc2)c1=O	CRFR2-BP ag 53
CN1/C(=C\C=C2/C(=O)Oc3ccccc3C2=O)C(C)(C)c2ccccc21	OXTR agonist 367, V1aR counter 261, CRFR2-BP ag 323, zfTRPN1 agonist 154, TRPML3 ag 130
C=C(C)CN(CC)C(=O)COc1ccc(S(=O)(=O)Nc2ccc(OC)cc2)cc1	OXTR agonist 29, V1aR counter 24
O=C1CN(C(=O)CN2CCN(S(=O)(=O)c3ccccc3F)CC2)c2ccccc2N1	none (no result: OXTR agonist, V1aR counter, zfTRPN1 agonist, TRPML3 ag, OXTR potentiator)
CC(=O)c1cc(NC(=O)c2cccc(C(F)(F)F)c2)c(=O)oc1/C=C/N(C)C	CRFR2-BP ag 76
CCOc1ccc(NS(=O)(=O)c2ccc(NC(=S)NC(=O)CC(C)C)cc2)cc1	OXTR agonist 20, V1aR counter 23
COc1ccc(CC(=O)Nc2nccs2)cc1S(=O)(=O)N1CCOCC1	none (no result: zfTRPN1 agonist, TRPML3 ag)
CCOc1ccc(C2C=C(c3ccc(C)cc3)Nc3nnnn32)cc1 (configuration not stated)	CRFR2-BP ag 69
O=C(NCc1cccc(Cl)c1)c1cccc(S(=O)(=O)N2CCCC2)c1	CRFR2-BP ag 87 (no result: zfTRPN1 agonist, TRPML3 ag)
C[C@H](CO)N1C[C@H](C)[C@@H](CN(C)C(=O)C2CC2)OCc2cnnn2CCCC1=O	none (no result: OXTR agonist, V1aR counter, zfTRPN1 agonist, TRPML3 ag, OXTR potentiator)
CC(C)CC(=O)NC(=S)Nc1ccc(S(=O)(=O)NC(C)(C)C)cc1	none
O=c1c2cc(Cl)ccc2nc(-c2ccccc2)n1O	none
Nc1nc(Nc2cccc(F)c2)nc(NCCO)c1[N+](=O)[O-]	OXTR potentiator 12
COc1ccc(C(=O)NNC(=S)NC(=O)c2ccc(OC)cc2)cc1	OXTR agonist 43, V1aR counter 28, CRFR2-BP ag 51 (no result: zfTRPN1 agonist, TRPML3 ag)

High-throughput results from PubChem.
